{
  "source": "ChEMBL document CHEMBL3102806",
  "about": "“1,2,4-Triazole/oxime hybrids as new strategy for nitric oxide donors: Synthesis, anti-inflammatory, ulceroginicity and antiproliferative activities” (Eur J Med Chem, 2014)",
  "key": {"[1]": {"test": "Induction of nitric oxide release in phosphate buffer at 10^-4 M at pH 7.4 after 1 hr by Griess colorimetric method in presence of N-acetylcysteine", "format": "physicochemical", "conditions": "pH 7.4, 1 h, 100 µM", "method_in_brief": "(§1)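 Final drug concentration 10^-4 M, added from DMF into 1:1 50 mM phosphate buffer (pH 7.4)/MeOH containing 5 × 10^-4 M N-acetylcysteine, at 37 °C. Nitrite read with Griess reagent after 10 min at room temperature, absorbance at 546 nm. Calibration with sodium nitrite standards (10–80 nmol/ml). Reported as mol NO per mol, n = 4 reaction mixtures.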"}, "Rattus norvegicus [2]": {"system": "Rattus norvegicus", "test": "Antiinflammatory activity in albino rat assessed as inhibition of carrageenan-induced paw edema at 0.28 mmol/kg, po administered 30 mins prior to carrageenan-challenge measured after 3 hrs relative to control", "format": "functional", "method_in_brief": "(§2)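 Male albino rats in groups of four were fasted 24 h with water allowed. Dosing was oral at 0.28 mmol/kg, suspended in 0.5% w/v CMC; controls got CMC alone. After 30 min, 0.1 ml of 1% carrageenan in saline went subplantar into the right hind paw and saline into the left. Paw thickness was read by caliper before and at 1–5 h. % inhibition = [(VR−VL)control−(VR−VL)treated]/(VR−VL)control ×100. Mean ± SEM, n = 4, one-way ANOVA vs control.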"}, "[3]": {"test": "Induction of nitric oxide release in phosphate buffer at 10^-4 M at pH 7.4 after 3 hrs by Griess colorimetric method in presence of N-acetylcysteine", "format": "physicochemical", "conditions": "pH 7.4, 3 h, 100 µM", "method_in_brief": "as §1"}, "[4]": {"test": "Growth inhibition of human EKVX cells assessed as cell growth at 10^-5 M after 48 hrs by sulforhodamine B assay relative to control", "format": "functional", "conditions": "read-out: Activity", "method_in_brief": "(§3)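 NCI ~60 human tumour cell line screen. Single concentration of 10^-5 M added to cultures for 48 h. End point by sulforhodamine B protein staining read spectrophotometrically. Percent growth relative to untreated control cells.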"}, "T47D": {"system": "T47D", "test": "Growth inhibition of human T47D cells assessed as cell growth at 10^-5 M after 48 hrs by sulforhodamine B assay relative to control", "format": "functional", "conditions": "read-out: Activity", "method_in_brief": "(§4)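 NCI primary screen across about 60 human tumour cell lines. Single dose of 10^-5 M, cultures incubated 48 h, end point by sulforhodamine B protein staining read spectrophotometrically. Results are given as percent growth of treated cells relative to untreated control cells.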"}, "SN12C": {"system": "SN12C", "test": "Growth inhibition of human SN12C cells assessed as cell growth at 10^-5 M after 48 hrs by sulforhodamine B assay relative to control", "format": "functional", "conditions": "read-out: Activity", "method_in_brief": "as §4"}, "[5]": {"test": "Induction of nitric oxide release in phosphate buffer at 10^-4 M at pH 7.4 after 2 hrs by Griess colorimetric method in presence of N-acetylcysteine", "format": "physicochemical", "conditions": "pH 7.4, 2 h, 100 µM", "method_in_brief": "as §1"}, "NCI-H460": {"system": "NCI-H460", "test": "Growth inhibition of human NCI-H460 cells assessed as cell growth at 10^-5 M after 48 hrs by sulforhodamine B assay relative to control", "format": "functional", "conditions": "NCI-H460, 48 h, read-out: Activity", "method_in_brief": "(§5)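 NCI primary screen, one-dose format across about 60 human tumour cell lines. Single addition at 10^-5 M with 48 h incubation; SRB protein-binding dye end point read spectrophotometrically. Reported as percent growth of treated cells versus untreated controls.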"}, "LOX IMVI": {"system": "LOX IMVI", "test": "Growth inhibition of human LOXIMVI cells assessed as cell growth at 10^-5 M after 48 hrs by sulforhodamine B assay relative to control", "format": "functional", "conditions": "read-out: Activity", "method_in_brief": "as §5"}, "[6]": {"test": "Induction of nitric oxide release in phosphate buffer at 10^-4 M at pH 7.4 after 6 hrs by Griess colorimetric method in presence of N-acetylcysteine", "format": "physicochemical", "conditions": "pH 7.4, 6 h, 100 µM", "method_in_brief": "as §1"}, "[7]": {"test": "Growth inhibition of human RXF393 cells assessed as cell growth at 10^-5 M after 48 hrs by sulforhodamine B assay relative to control", "format": "functional", "conditions": "RXF 393, 48 h, read-out: Activity", "method_in_brief": "as §5"}, "Rattus norvegicus [8]": {"system": "Rattus norvegicus", "test": "Ulcerogenic activity in albino rat carrageenan-induced paw edema model assessed as ulcer index at 0.28 mmol/kg, po (reference value: 0.60 +/- 0.05)", "format": "toxicity, organism-based", "conditions": "in vivo", "method_in_brief": "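Rats given the compound orally at 0.28 mmol/kg, suspended in 0.5% aqueous CMC; vehicle-only control, n = 4 per group. Gastric ulcers graded by area: I (<1 mm²), II (1–3 mm²), III (>3 mm²). Ulcer index = 1×(level I count) + 2×(level II) + 3×(level III). Mean ± SEM, one-way ANOVA versus control.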"}, "Rattus norvegicus [9]": {"system": "Rattus norvegicus", "test": "Antiinflammatory activity in albino rat assessed as inhibition of carrageenan-induced paw edema at 0.28 mmol/kg, po administered 30 mins prior to carrageenan-challenge measured after 2 hrs relative to control", "format": "functional", "method_in_brief": "as §2"}, "NCI-H322M": {"system": "NCI-H322M", "test": "Growth inhibition of human NCI-H322M cells assessed as cell growth at 10^-5 M after 48 hrs by sulforhodamine B assay relative to control", "format": "functional", "conditions": "read-out: Activity", "method_in_brief": "as §5"}, "SNB-75": {"system": "SNB-75", "test": "Growth inhibition of human SNB75 cells assessed as cell growth at 10^-5 M after 48 hrs by sulforhodamine B assay relative to control", "format": "functional", "conditions": "SNB-75, 48 h, read-out: Activity", "method_in_brief": "as §4"}, "CCRF-CEM": {"system": "CCRF-CEM", "test": "Growth inhibition of human CCRF-CEM cells assessed as cell growth at 10^-5 M after 48 hrs by sulforhodamine B assay relative to control", "format": "functional", "conditions": "read-out: Activity", "method_in_brief": "as §3"}, "A549": {"system": "A549", "test": "Growth inhibition of human A549/ATCC cells assessed as cell growth at 10^-5 M after 48 hrs by sulforhodamine B assay relative to control", "format": "functional", "conditions": "A549, 48 h, read-out: Activity", "method_in_brief": "as §3"}, "HOP-62": {"system": "HOP-62", "test": "Growth inhibition of human HOP62 cells assessed as cell growth at 10^-5 M after 48 hrs by sulforhodamine B assay relative to control", "format": "functional", "conditions": "HOP-62, 48 h, read-out: Activity", "method_in_brief": "as §3"}, "[10]": {"test": "Growth inhibition of human Hs 578T cells assessed as cell growth at 10^-5 M after 48 hrs by sulforhodamine B assay relative to control", "format": "functional", "conditions": "read-out: Activity", "method_in_brief": "as §3"}, "Malme-3M": {"system": "Malme-3M", "test": "Growth inhibition of human MALME-3M cells assessed as cell growth at 10^-5 M after 48 hrs by sulforhodamine B assay relative to control", "format": "functional", "conditions": "read-out: Activity", "method_in_brief": "as §5"}, "OVCAR-3": {"system": "OVCAR-3", "test": "Growth inhibition of human OVCAR3 cells assessed as cell growth at 10^-5 M after 48 hrs by sulforhodamine B assay relative to control", "format": "functional", "conditions": "OVCAR-3, 48 h, read-out: Activity", "method_in_brief": "as §5"}, "SK-OV-3": {"system": "SK-OV-3", "test": "Growth inhibition of human SKOV3 cells after 48 hrs by sulforhodamine B assay", "format": "functional", "conditions": "SK-OV-3, 48 h", "method_in_brief": "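NCI 60-cell-line panel, five-dose run at 10-fold dilutions from 10^-4 to 10^-8 M, 48 h continuous exposure. Viability by SRB protein stain. Percent growth is taken from time-zero, untreated-control and treated absorbances. GI50 is the concentration giving a 50% lower net protein increase than in control cells. TGI is taken at Ti = Tz, LC50 at a 50% loss of initial protein.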"}},
  "data": [
    {"compound": "C/C(=N\\O)c1ccc(NC(=O)CSc2nnc(-c3ccccc3)n2-c2ccccc2)cc1", "values": [
      {"measurement": "Activity", "setting": "[1]", "result": 0.11, "unit": "mol/mol"},
      {"measurement": "inhibition in vivo at 280 µmol/kg", "setting": "Rattus norvegicus [2]", "result": 63, "unit": "%"},
      {"measurement": "Activity", "setting": "[3]", "result": 0.2, "unit": "mol/mol"},
      {"measurement": "growth at 10 µM", "setting": "[4]", "result": 91.9, "unit": "%"},
      {"measurement": "growth at 10 µM", "setting": "T47D", "result": 92, "unit": "%"},
      {"measurement": "growth at 10 µM", "setting": "SN12C", "result": 76.2, "unit": "%"},
      {"measurement": "Activity", "setting": "[5]", "result": 0.15, "unit": "mol/mol"},
      {"measurement": "growth at 10 µM", "setting": "NCI-H460", "result": -34.7, "unit": "%"},
      {"measurement": "growth at 10 µM", "setting": "LOX IMVI", "result": 82.9, "unit": "%"},
      {"measurement": "Activity", "setting": "[6]", "result": 0.16, "unit": "mol/mol"},
      {"measurement": "growth at 10 µM", "setting": "[7]", "result": 72.5, "unit": "%"},
      {"measurement": "UI", "setting": "Rattus norvegicus [8]", "result": 0.95},
      {"measurement": "inhibition in vivo at 280 µmol/kg", "setting": "Rattus norvegicus [9]", "result": 52, "unit": "%"},
      {"measurement": "growth at 10 µM", "setting": "NCI-H322M", "result": 66.7, "unit": "%"},
      {"measurement": "growth at 10 µM", "setting": "SNB-75", "result": 59.2, "unit": "%"},
      {"measurement": "growth at 10 µM", "setting": "CCRF-CEM", "result": 92, "unit": "%"},
      {"measurement": "growth at 10 µM", "setting": "A549", "result": 81.9, "unit": "%"},
      {"measurement": "growth at 10 µM", "setting": "HOP-62", "result": 64.7, "unit": "%"},
      {"measurement": "growth at 10 µM", "setting": "[10]", "result": 79.6, "unit": "%"},
      {"measurement": "growth at 10 µM", "setting": "Malme-3M", "result": 91.8, "unit": "%"},
      {"measurement": "growth at 10 µM", "setting": "OVCAR-3", "result": 87.3, "unit": "%"}
    ]},
    {"compound": "COc1ccc(-c2nnc(SCC(=O)Nc3ccc(/C(C)=N/O)cc3)n2-c2ccccc2)cc1OC", "values": [
      {"measurement": "Activity", "setting": "[1]", "result": 0.15, "unit": "mol/mol"},
      {"measurement": "inhibition in vivo at 280 µmol/kg", "setting": "Rattus norvegicus [2]", "result": 77, "unit": "%"},
      {"measurement": "Activity", "setting": "[3]", "result": 0.23, "unit": "mol/mol"},
      {"measurement": "growth at 10 µM", "setting": "[4]", "result": 71.1, "unit": "%"},
      {"measurement": "growth at 10 µM", "setting": "T47D", "result": 68, "unit": "%"},
      {"measurement": "growth at 10 µM", "setting": "SN12C", "result": 71.8, "unit": "%"},
      {"measurement": "GI50", "setting": "SK-OV-3", "result": 2.73, "unit": "µM"},
      {"measurement": "TGI", "setting": "SK-OV-3", "result": 13.7, "unit": "µM"},
      {"measurement": "CC50", "setting": "SK-OV-3; read-out: LC50 (the source's name)", "result": "> 100", "unit": "µM"},
      {"measurement": "Activity", "setting": "[5]", "result": 0.2, "unit": "mol/mol"},
      {"measurement": "growth at 10 µM", "setting": "NCI-H460", "result": 102, "unit": "%"},
      {"measurement": "growth at 10 µM", "setting": "LOX IMVI", "result": 80.1, "unit": "%"},
      {"measurement": "Activity", "setting": "[6]", "result": 0.31, "unit": "mol/mol"},
      {"measurement": "growth at 10 µM", "setting": "[7]", "result": 32.4, "unit": "%"},
      {"measurement": "UI", "setting": "Rattus norvegicus [8]", "result": 1.11},
      {"measurement": "inhibition in vivo at 280 µmol/kg", "setting": "Rattus norvegicus [9]", "result": 63, "unit": "%"},
      {"measurement": "growth at 10 µM", "setting": "NCI-H322M", "result": 75.7, "unit": "%"},
      {"measurement": "growth at 10 µM", "setting": "SNB-75", "result": -16.5, "unit": "%"},
      {"measurement": "growth at 10 µM", "setting": "CCRF-CEM", "result": 98.5, "unit": "%"},
      {"measurement": "growth at 10 µM", "setting": "A549", "result": 70.7, "unit": "%"},
      {"measurement": "growth at 10 µM", "setting": "HOP-62", "result": -26.4, "unit": "%"},
      {"measurement": "growth at 10 µM", "setting": "[10]", "result": 42.8, "unit": "%"},
      {"measurement": "growth at 10 µM", "setting": "Malme-3M", "result": 61.8, "unit": "%"},
      {"measurement": "growth at 10 µM", "setting": "OVCAR-3", "result": 82, "unit": "%"}
    ]}
  ]
}
